Source: ChEMBL document CHEMBL4706586, “Structure-activity relationships for a series of (Bis(4-fluorophenyl)methyl)sulfinylethyl-aminopiperidines and -piperidine amines at the dopamine transporter: Bioisosteric replacement of the piperazine improves metabolic stability” (Eur J Med Chem, 2020)

Tests used:
[1] = Metabolic stability in mouse liver microsomes assessed as compound remaining at 10 uM incubated for 60 mins in presence of NADPH regenerating system by LC-MS/MS analysis; assay type: ADME, Microsome; details: 1 h
[2] = molecular target: Sodium-dependent dopamine transporter (Rattus norvegicus, UniProt P23977); experiment: Displacement of [3H]WIN35428 from DAT in Sprague-Dawley rat striatal membranes incubated for 120 mins by microbeta scintillation counting method; assay type: cell membranes, Striatum, Membrane
Sequence of Sodium-dependent dopamine transporter (P23977 whole entry): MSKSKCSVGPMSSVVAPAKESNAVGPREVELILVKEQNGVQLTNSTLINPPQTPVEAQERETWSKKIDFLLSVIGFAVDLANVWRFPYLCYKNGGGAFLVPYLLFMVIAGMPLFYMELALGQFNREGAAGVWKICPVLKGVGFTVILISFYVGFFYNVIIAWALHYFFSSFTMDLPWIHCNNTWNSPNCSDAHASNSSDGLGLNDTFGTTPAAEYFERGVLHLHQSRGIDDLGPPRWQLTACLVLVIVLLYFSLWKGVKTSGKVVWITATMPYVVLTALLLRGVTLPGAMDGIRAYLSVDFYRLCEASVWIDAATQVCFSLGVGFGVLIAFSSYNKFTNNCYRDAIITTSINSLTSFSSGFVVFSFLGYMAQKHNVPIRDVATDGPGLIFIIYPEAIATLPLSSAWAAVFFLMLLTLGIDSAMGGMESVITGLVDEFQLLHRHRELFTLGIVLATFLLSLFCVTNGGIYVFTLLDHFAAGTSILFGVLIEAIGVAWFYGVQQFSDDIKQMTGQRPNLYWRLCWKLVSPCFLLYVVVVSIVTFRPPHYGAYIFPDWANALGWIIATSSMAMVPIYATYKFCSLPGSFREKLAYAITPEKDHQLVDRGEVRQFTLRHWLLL

[3] = Toxicity in Swiss Webster mouse assessed as stimulation of ambulatory activity by measuring total distance travelled at 1 to 30 mg/kg, ip measured every 5 mins for 2 hrs; assay type: organism-based; details: in vivo, dose 1-30 mg/kg
[4] = Metabolic stability in rat liver microsomes assessed as compound remaining at 10 uM in presence of NADPH regenerating system by LC-MS/MS analysis; assay type: ADME, Microsome
[5] = Metabolic stability in rat liver microsomes assessed as compound remaining at 10 uM incubated for 60 mins in presence of NADPH regenerating system by LC-MS/MS analysis; assay type: ADME, Microsome; details: 1 h
D(3) dopamine receptor = D(3) dopamine receptor (Homo sapiens, UniProt P35462); experiment: Displacement of [3H]-N-methylspiperone from human D3 receptor expressed in HEK293 cell membranes measured after 60 mins by microbeta scintillation counting method; set-up: species or system Membrane
Sequence of D(3) dopamine receptor (P35462 whole entry): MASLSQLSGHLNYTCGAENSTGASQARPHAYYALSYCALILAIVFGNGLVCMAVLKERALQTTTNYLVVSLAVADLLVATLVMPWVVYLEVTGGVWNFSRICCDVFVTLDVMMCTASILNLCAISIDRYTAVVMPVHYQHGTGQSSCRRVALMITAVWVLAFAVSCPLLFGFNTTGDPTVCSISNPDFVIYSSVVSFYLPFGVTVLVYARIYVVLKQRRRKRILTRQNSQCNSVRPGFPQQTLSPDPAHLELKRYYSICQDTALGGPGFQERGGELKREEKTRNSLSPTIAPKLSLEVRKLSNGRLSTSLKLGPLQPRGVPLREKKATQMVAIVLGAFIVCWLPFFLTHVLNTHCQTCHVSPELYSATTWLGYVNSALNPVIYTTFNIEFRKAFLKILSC
In short: (§1)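 Membranes from HEK293 cells stably expressing human D2LR, D3R or D4.4R; 20 μg/well protein (D2LR, D3R) or 30 μg/well (D4.4R); [3H]-N-methylspiperone 0.4 nM final; half-log dilutions in 30% DMSO, triplicate; 60 min RT; nonspecific 10 μM (+)-butaclamol.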

[6] = Displacement of [3H]-Nisoxetine from NET in Sprague-Dawley rat frontal cortex membrane after 180 mins by microbeta scintillation counting method; assay type: cell membranes
[7] = molecular target: Sodium-dependent serotonin transporter (Rattus norvegicus, UniProt P31652); experiment: Displacement of [3H]citalopram from SERT in Sprague-Dawley rat midbrain membranes incubated for 60 mins by microbeta scintillation counting method; assay type: cell membranes, Membrane
Sequence of Sodium-dependent serotonin transporter (P31652 whole entry): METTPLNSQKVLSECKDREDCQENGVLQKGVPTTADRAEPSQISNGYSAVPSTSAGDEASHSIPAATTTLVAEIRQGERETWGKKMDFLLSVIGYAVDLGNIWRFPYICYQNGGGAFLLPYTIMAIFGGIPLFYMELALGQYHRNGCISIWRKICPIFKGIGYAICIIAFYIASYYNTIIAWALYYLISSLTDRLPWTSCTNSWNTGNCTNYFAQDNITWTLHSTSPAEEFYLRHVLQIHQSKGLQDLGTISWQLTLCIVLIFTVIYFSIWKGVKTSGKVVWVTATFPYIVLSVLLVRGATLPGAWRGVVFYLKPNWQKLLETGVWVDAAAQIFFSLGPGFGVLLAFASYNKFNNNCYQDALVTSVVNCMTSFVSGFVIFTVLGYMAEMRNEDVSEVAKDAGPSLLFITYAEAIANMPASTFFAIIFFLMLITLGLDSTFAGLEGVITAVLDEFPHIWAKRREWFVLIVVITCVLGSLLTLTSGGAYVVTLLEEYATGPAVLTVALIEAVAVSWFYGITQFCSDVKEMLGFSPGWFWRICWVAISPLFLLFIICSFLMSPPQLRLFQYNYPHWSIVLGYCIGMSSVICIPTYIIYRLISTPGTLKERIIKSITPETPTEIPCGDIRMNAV

[8] = molecular target: Sigma non-opioid intracellular receptor 1 (Cavia porcellus, UniProt Q60492); experiment: Displacement of [3H](+)-pentazocine from sigma 1 receptor in guinea pig brain cortex membranes after 120 mins by scintillation counting analysis; assay type: cell membranes, Membrane
Sequence of Sigma non-opioid intracellular receptor 1 (Q60492 whole entry): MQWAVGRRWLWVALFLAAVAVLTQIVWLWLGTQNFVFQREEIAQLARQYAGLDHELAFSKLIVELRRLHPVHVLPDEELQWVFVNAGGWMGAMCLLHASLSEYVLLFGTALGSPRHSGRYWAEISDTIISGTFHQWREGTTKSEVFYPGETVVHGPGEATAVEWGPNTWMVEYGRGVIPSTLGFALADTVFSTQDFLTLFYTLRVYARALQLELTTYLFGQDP
In short: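 Male guinea pig cortex membranes in 10 mM Tris-HCl/0.32 M sucrose pH 7.4, 5.0 mg/well original wet weight; [3H](+)-pentazocine 3 nM final; inhibitor serial dilutions in 30% DMSO vehicle, triplicate; 120 min at RT; nonspecific with 10 μM PRE084 or (+)-pentazocine.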

D(2) dopamine receptor = D(2) dopamine receptor (Homo sapiens, UniProt P14416); experiment: Displacement of [3H]-N-methylspiperone from human D2L receptor expressed in HEK293 cell membranes measured after 60 mins by microbeta scintillation counting method; set-up: species or system Membrane; in short: as §1
Sequence of D(2) dopamine receptor (P14416 whole entry): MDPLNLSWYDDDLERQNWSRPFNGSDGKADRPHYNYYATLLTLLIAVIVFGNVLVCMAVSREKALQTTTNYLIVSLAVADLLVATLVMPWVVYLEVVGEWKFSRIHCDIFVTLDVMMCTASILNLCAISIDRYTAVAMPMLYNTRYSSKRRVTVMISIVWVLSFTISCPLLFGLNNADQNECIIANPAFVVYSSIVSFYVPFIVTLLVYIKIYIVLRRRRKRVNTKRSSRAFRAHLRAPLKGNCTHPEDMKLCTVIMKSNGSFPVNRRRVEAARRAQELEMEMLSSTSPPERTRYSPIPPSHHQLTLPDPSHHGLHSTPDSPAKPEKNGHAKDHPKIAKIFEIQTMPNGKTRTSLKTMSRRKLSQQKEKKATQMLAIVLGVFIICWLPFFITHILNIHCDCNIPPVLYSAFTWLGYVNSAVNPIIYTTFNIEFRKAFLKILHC

[9] = Toxicity in Swiss Webster mouse assessed as stimulation of ambulatory activity by measuring total distance travelled at 30 mg/kg, ip measured every 5 mins for 2 hrs; assay type: organism-based; details: in vivo
D(4) dopamine receptor = molecular target: T1, D(4) dopamine receptor (Homo sapiens, UniProt P21917); experiment: Displacement of [3H]-N-methylspiperone from human D4.4 receptor expressed in HEK293 cell membranes measured after 60 mins by microbeta scintillation counting method; set-up: species or system Membrane; in short: as §1
T1 sequence (P21917 whole entry): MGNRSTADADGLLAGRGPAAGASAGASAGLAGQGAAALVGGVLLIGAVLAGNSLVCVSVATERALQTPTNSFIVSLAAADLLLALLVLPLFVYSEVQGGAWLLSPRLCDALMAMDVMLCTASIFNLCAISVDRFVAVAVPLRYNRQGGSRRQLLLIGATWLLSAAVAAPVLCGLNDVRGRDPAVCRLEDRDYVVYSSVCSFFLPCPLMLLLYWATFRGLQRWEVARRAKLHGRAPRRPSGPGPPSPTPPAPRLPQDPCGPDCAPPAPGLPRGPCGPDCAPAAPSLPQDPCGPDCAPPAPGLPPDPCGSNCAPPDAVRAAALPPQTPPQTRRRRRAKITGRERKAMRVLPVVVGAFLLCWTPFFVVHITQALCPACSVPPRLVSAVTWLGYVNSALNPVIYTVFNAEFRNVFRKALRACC

Rattus norvegicus = organism: Rattus norvegicus; experiment: Selectivity ratio of Ki for SERT in Sprague-Dawley rat midbrain membranes to Ki for DAT in Sprague-Dawley rat striatum membranes
[10] = Selectivity ratio of Ki for sigma 1 receptor in guinea pig brain cortex membranes to Ki for DAT in Sprague-Dawley rat striatum membranes; assay type: cell membranes

Row | SMILES | Stabilty [1] | Ki [2] | Activity [3] | Stabilty [4] | Stabilty [5] | Ki (D(3) dopamine receptor) | Ki [6] | Ki [7] | Ki [8] | Ki (D(2) dopamine receptor) | Activity [9] | Ki (D(4) dopamine receptor) | Ratio Ki (Rattus norvegicus) | Ratio Ki [10]
1 | O=C(c1ccc(F)cc1F)N1CCC(NCCSC(c2ccc(F)cc2)c2ccc(F)cc2)CC1 | 33% | 0.03 µM | < 3000 cm | 100% | 85% | 3.26 µM | 1.62 µM | 0.296 µM | 0.0206 µM | 7.44 µM |  |  |  | 
2 | COC(=O)[C@H]1[C@@H](OC(=O)c2ccccc2)C[C@@H]2CC[C@H]1N2C [COCAINE] |  |  |  |  |  |  |  |  |  |  | 8000 cm |  |  | 
3 | [O-][S+](CCNC1CCN(Cc2ccc(F)cc2)CC1)C(c1ccc(F)cc1)c1ccc(F)cc1 (stereo unspecified) |  |  | < 3000 cm | 100% | 95% | 12.4 µM | 11.2 µM |  | 0.0265 µM | 12.4 µM |  | 76.8 µM | 7.37 | 0.52
